Measured values as given in ChEMBL document CHEMBL1132476, “Design and synthesis of novel alpha(1)(a) adrenoceptor-selective antagonists. 1. Structure-activity relationship in dihydropyrimidinones” (J Med Chem, 1999).

How the values were obtained:
Canis familiaris [1] = organism: Canis familiaris; assay: Potency to inhibi phenylephrine stimulated diastolic blood pressure in dog.; type: functional, Canis lupus familiaris, Artery
Summary of the method: (§1)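 Male mongrel dogs (9–14 kg), pentobarbital-anesthetized (35 mg/kg iv plus 4–5 mg/kg/h infusion), ventilated, with femoral catheters. Control iv bolus phenylephrine dose–response curves for intraurethral and diastolic pressure, repeated after successive iv antagonist doses (30, 100, 300). Kb by Arunlakshana–Schild analysis.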

Canis familiaris [2] = organism: Canis familiaris; assay: Potency to inhibit phenylephrine stimulated intraurethral pressure in dog.; type: functional, Canis lupus familiaris, Urethra; summary of the method: as §1
Rattus norvegicus [3] = organism: Rattus norvegicus; assay: Dose required to produce 50% inhibition of phenylephrine induced contractile response in situ rat prostate.; type: functional, Prostate gland
Summary of the method: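 Male Sprague-Dawley rats (300–400 g), urethane-anesthetized, held at 37 °C rectal, pretreated with atropine and propranolol (1 mg/kg each). Anterior prostate on a force transducer at 2 g resting tension; phenylephrine challenge 10 μg/kg. For AD50, rising noncumulative antagonist doses were given every 20 min, with agonist 5 min after each. For duration, agonist was given 5 min after antagonist, then every 30 min for up to 4 h.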

Rattus norvegicus [4] = organism: Rattus norvegicus; assay: Dose required to produce 50% inhibition of phenylephrine induced diastolic blood pressure in rat.; type: functional, Artery
Rattus norvegicus [5] = organism: Rattus norvegicus; assay: (§2) Duration of action in rat; type: functional
Summary of the method: (§3)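 Anesthetized (urethane) male Sprague-Dawley rats (300–400 g), kept at 37 °C rectal temperature. Anterior prostate attached to a force transducer at 2 g resting tension. Pretreatment: atropine and propranolol (1 mg/kg each). Contractions were evoked by agonist (phenylephrine 10 μg/kg or (R)-A-61603 30 ng/kg), given 5 min after antagonist and then every 30 min for up to 4 h.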

Rattus norvegicus [6] = organism: Rattus norvegicus; assay: Antagonistic activity against norepinephrine induced contractions in rat aorta.; type: functional
Rattus norvegicus [7] = organism: Rattus norvegicus; assay: as §2; type: ADME, organism-based; settings: in vivo; summary of the method: as §3
[8] = biological target: T1, Adrenergic receptor alpha-1 (Rattus norvegicus, UniProt P15823+P23944+P43140); assay: In vitro binding affinity against Alpha-1A adrenergic receptor in isolated prostate tissue of rat; type: tissue-based, Prostate gland
T1 sequence (P15823 whole entry): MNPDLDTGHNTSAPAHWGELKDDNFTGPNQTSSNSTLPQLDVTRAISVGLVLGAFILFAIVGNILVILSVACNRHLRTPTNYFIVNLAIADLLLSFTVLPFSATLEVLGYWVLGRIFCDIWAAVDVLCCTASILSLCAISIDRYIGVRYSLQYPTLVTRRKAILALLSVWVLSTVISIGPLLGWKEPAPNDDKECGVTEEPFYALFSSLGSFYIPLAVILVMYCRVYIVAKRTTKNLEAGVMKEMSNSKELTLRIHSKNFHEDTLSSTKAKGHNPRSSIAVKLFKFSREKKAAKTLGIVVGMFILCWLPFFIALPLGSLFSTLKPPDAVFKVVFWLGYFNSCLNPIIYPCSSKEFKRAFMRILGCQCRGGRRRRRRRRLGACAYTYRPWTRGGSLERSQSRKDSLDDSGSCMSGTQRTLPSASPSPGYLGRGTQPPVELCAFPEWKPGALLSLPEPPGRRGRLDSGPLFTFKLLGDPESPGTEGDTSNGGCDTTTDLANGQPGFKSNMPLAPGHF
T1 sequence (P23944 whole entry): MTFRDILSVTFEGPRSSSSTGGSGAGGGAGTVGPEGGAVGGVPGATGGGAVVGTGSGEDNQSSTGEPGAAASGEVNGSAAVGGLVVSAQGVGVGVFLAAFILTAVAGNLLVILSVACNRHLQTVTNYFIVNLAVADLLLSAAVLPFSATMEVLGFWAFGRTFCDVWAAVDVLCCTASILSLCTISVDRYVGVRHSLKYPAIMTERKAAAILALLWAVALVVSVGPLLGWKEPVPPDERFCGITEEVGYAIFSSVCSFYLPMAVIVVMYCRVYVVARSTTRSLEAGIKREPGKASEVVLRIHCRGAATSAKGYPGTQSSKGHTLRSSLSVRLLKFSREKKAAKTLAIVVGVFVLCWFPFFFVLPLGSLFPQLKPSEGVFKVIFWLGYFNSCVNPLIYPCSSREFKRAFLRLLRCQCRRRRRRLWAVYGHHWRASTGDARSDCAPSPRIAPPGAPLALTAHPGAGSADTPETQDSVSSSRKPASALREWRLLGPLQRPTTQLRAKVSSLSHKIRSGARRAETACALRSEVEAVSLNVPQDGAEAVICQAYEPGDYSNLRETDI
T1 sequence (P43140 whole entry): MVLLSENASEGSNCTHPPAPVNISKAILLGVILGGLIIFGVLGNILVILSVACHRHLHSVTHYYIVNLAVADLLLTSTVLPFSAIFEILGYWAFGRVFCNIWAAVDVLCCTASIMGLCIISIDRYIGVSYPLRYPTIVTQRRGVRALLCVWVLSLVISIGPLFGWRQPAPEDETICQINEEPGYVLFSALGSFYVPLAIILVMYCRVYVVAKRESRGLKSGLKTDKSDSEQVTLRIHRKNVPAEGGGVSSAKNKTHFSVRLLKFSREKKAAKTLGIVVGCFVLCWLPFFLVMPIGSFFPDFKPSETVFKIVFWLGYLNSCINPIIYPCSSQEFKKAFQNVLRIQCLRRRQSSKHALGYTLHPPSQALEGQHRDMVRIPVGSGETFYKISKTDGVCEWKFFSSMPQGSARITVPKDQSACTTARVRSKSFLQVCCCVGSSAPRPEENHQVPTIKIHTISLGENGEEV

[9] = biological target: Adrenergic receptor alpha-1 (Rattus norvegicus) (UniProt P15823+P23944+P43140); assay: Antagonistic activity against Alpha-1 adrenergic receptor in rat prostate tissue using A61603 as agonist; type: functional, tissue-based; settings: Prostate gland
Canis familiaris [10] = organism: Canis familiaris; assay: Potency to inhibit phenylephrine stimulated diastolic blood pressure in dog.; type: functional, Canis lupus familiaris, Artery; summary of the method: as §1
Canis familiaris [11] = organism: Canis familiaris; assay: Antagonism against phenylephrine induced contractions in isolated prostate tissue of dog; type: functional, Canis lupus familiaris, Prostate gland
Summary of the method: (§4)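 Isolated prostate strips (rat or dog) contracted with phenylephrine as agonist. Antagonist potency is expressed as Kb, derived from the shift in the agonist response by a previously published method.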

Rattus norvegicus [12] = organism: Rattus norvegicus; assay: Antagonism against phenylephrine induced contractions in isolated prostate tissue of rat; type: functional, Prostate gland; summary of the method: as §4
Rattus norvegicus [13] = organism: Rattus norvegicus; assay: Antagonistic activity against norepinephrine induced contractions in rat vas deferens.; type: functional
Homo sapiens = organism: Homo sapiens; assay: Antagonism against phenylephrine induced contractions in isolated prostate tissue of human; type: functional; settings: Prostate gland

Row | Structure (SMILES) | Kb (Canis familiaris [1]) [µg/kg] | Kb (Canis familiaris [2]) [µg/kg] | AD50 (Rattus norvegicus [3]) [mg/kg] | AD50 (Rattus norvegicus [4]) [mg/kg] | Duration of action (Rattus norvegicus [5]) [h] | Kb (Rattus norvegicus [6]) [nM] | Duration of action (Rattus norvegicus [7]) [h] | Ki [8] [nM] | Kb [9] [nM] | Kb (Canis familiaris [10]) [µg/kg] | Kb (Canis familiaris [11]) [nM] | Kb (Rattus norvegicus [12]) [nM] | Kb (Rattus norvegicus [13]) [nM] | Kb (Homo sapiens) [nM]
1 | COc1cc2nc(N3CCN(C(=O)C4CCCO4)CC3)nc(N)c2cc1OC (stereo not drawn) [TERAZOSIN] | 15.7 | 16.4 | 0.052 | 0.065 | >4 | 19 | – | – | – | – | – | – | – | –
2 | CCC1=C(C(N)=O)C(c2ccc(F)c(F)c2)N(C(=O)NCCCN2CCC(C(=O)OC)(c3ccccc3)CC2)C(=O)N1 (stereo not drawn) | – | 4.2 | 0.02 | >3 | – | > 1000 | > 4 | 0.27 | 0.3 | 187 | 3.7 | 1 | 2.5 | 0.39
